# Screening results (PubChem)
# SENP1 FRET inh = human SENP1 catalytic domain inhibitors, primary screen, biochemical, FRET, uHTS; 0.21% of 360,000 active; Sentrin-specific protease 1 (Homo sapiens), Q9P0U3; recombinant SENP1 catalytic domain, CyPet-SUMO1-YPet FRET cleavage; inhibition, % at 10 µM;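 active means inhibition at least 30% at 10 µM, raw YFP signal under a set limit, fluorescence ratio 0.5 to 1.5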;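 further: 0% = enzyme with DMSO and 100% = no enzyme wells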
# Target sequence (Q9P0U3 419-644 limits assumed): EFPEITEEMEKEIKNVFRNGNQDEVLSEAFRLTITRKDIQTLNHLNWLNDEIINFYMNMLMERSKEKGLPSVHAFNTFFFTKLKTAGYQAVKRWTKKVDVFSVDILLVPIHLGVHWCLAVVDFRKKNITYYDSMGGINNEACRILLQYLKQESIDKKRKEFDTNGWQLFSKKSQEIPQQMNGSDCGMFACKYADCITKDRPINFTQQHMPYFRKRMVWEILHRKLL
#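 Assay system – human recombinant His6-tagged SENP1 catalytic domain enzyme · Input – SENP1 enzyme, 20 pM final · Buffer or medium – Tris pH 8 buffer plus EDTA, NaCl, BME, BSA, NP40, catalase · Schedule – 50 min reaction at room temperature · Technique – FRET read of cyan and yellow fluorescence · Control set – no-enzyme wells low, DMSO-plus-enzyme wells high control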
# NadD inh = inhibitors of S. aureus NadD, primary screen, biochemical, colorimetric, uHTS; Nicotinate-nucleotide adenylyltransferase NadD (Staphylococcus aureus N315); purified NadD enzyme, colorimetric absorbance read-out; inhibition, % at 20 µM; 0.78% of 360,000 active; AID 602399, 2012; in the data active means inhibition above about 26%
# ATG4B inh = ATG4B protease inhibitors, primary screen, biochemical, fluorescence, uHTS | Cysteine protease ATG4B (Homo sapiens), Q9Y4P1 | AID 504462, 2011 | 0.51% of 340,000 active | inhibition, % at 8.33 µM | ATG4B cleavage of LC3-PLA2, NBD-HPC fluorescence, 1 h; in the data active means inhibition above about 40%
# UCH37 inh = inhibitors of human UCH37 deubiquitinase, primary screen, biochemical, Ub-AMC cleavage, fluorescence | Ubiquitin carboxyl-terminal hydrolase isozyme L5 (Homo sapiens), Q9Y5K5 | 0.33% of 330,000 active | purified proteasome/UCH37 | inhibition, % (test concentration not listed);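 active means mean inhibition over replicate wells above about 20%, limit read from the data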;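 further: 0% = compound-free wells with enzyme and 100% = wells lacking proteasome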
# Target sequence (Q9Y5K5 whole entry, looked up): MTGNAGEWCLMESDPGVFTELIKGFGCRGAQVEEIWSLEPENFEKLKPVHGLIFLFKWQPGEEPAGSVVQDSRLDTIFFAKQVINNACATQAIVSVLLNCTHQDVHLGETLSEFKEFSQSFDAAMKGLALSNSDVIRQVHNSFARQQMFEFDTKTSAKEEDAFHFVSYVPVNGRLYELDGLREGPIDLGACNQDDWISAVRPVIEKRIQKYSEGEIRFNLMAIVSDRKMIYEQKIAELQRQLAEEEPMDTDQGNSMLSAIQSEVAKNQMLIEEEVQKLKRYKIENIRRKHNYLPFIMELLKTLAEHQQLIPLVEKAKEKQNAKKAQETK
#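 Material: human UCH37 enzyme supplied as purified proteasome complex. Measure: % inhibition of Ub-AMC cleavage fluorescence. Medium: pH 7.4 Tris-HCl (50 mM) with ovalbumin, ATP-MgCl2, DTT. Times: 30 min preincubation with enzyme, 25 min cleavage at room temperature. Detection: AMC fluorescence intensity at 355/460 nm.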
# GRIN3A LBD mod = binders of NR3A ligand-binding domain, primary screen, biophysical, differential scanning fluorimetry, uHTS | 2.5% of 340,000 active | Glutamate receptor ionotropic, NMDA 3A (GRIN3A) ligand-binding domain | AID 1259313, 2017 | NR3A LBD differential scanning fluorimetry, Tm shift; 0% = protein alone, 100% = glycine-bound protein | Tm shift relative to glycine control, % at 25 µM;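 active means melting temperature shift of at least 10% of the positive control shift, at one fixed dose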
# NadD inh conf = inhibitors of S. aureus NadD, confirmation, biochemical, colorimetric, single concentration. shares compounds with NadD inh. purified S. aureus NadD, colorimetric enzyme assay. inhibition, % at 20 µM. 13% of 2,000 active. AID 624309, 2012; in the data active means inhibition mostly above about 42%, no sharp cut-off; inactive means mostly below about 42%
# Starred values were filed as active, the others as inactive; · = no result shown. In the library only some 3.6% were active in any assay of this set; here they are far more common.
SMILES,SENP1 FRET inh,NadD inh,ATG4B inh,UCH37 inh,GRIN3A LBD mod,NadD inh conf
O=C(CSCc1nc2scc(-c3cccs3)c2c(=O)[nH]1)Nc1ccccn1,0.3,0.2,-2.1,-1.7,-1.6,·
CCCCn1ccnc1C(=O)c1cc(S(=O)(=O)N2CCOCC2)ccc1C,-0.4,-6.9,-2.0,-0.6,0.0,·
Cc1cc2nc(-c3ccccc3)c(Cc3cccc(Cl)c3)n2c(C)c1Br,3.8,37.5*,·,·,·,25.5
COc1ccc(C2CC(c3cccs3)=NN2C(=O)CSc2nc3c(cnn3-c3ccccc3)c(=O)[nH]2)cc1 (configuration not stated),-0.7,40.3*,1.2,-52.9,-26.6,7.3
Cc1ccc(C2CC(c3cccs3)=NN2C(=O)CSc2nc(=O)n3ccc(C)cc3n2)cc1 (configuration not stated),-27.2,38.0*,·,·,·,51.0*
Cc1cc2nc(-c3ccc(F)cc3)c(Cc3cccc(Cl)c3)n2c(C)c1Br,3.7,69.4*,·,·,·,29.0
Oc1ccc(C=NNc2ncc(Br)cn2)c(O)c1,·,·,·,3.7,·,·
CC(C)C[C@H]1CN([C@@H](CC(C)C)CN2CCC[C@@H]2CN2C(=S)NC[C@@H]2Cc2ccc(O)cc2)C(=S)N1CC1CCCCC1,2.1,29.7*,·,·,·,10.7
COc1cc(C=NNC(=O)c2sc(N)c(C#N)c2C)ccc1O,·,·,·,5.8,·,·
O=C(O)c1cccc(NC(=S)NC(NC(=O)c2cccc([N+](=O)[O-])c2)C(Cl)(Cl)Cl)c1 (configuration not stated),-0.1,64.4*,-8.7,0.1,-8.6,6.8
CCOC(=O)Cn1nc(-c2ccc(Cl)cc2)cc1N,-16.7,2.7,-6.0,4.7,1.1,·
O=C(NN=Cc1ccc[nH]1)c1ccc(Cl)cc1,·,·,·,6.4,·,·
CN(C)c1ccc(C=NNC(=O)c2cc(-c3ccc4c(c3)OCO4)n[nH]2)cc1,·,·,·,-31.6,·,·
CN=CC1=C(O)c2ccccc2C1=O,0.1,-1.3,5.2,6.6,-0.2,·
Cc1cccn2c(=O)c(C=NO)c(NCc3ccccc3)nc12,·,·,·,-32.9,·,·
COc1ccccc1-n1c(SCc2cc(=O)oc3cc(O)ccc23)nc2ccccc2c1=O,-101.4,31.8*,10.6,-37.1,-8.6,57.5*
CC(=NNC(=O)c1ccc(N2CCCC2=O)cc1)c1ccccc1,·,·,·,1.5,·,·
CCN(CCNC(=O)C1CCN(S(C)(=O)=O)CC1)c1ccccc1,0.5,-9.2,-2.9,1.9,-1.0,·
CCOc1cc(/C=N/Nc2nc(Nc3ccccc3)nc(N3CCCCC3)n2)ccc1OCC(=O)O,2.0,33.2*,16.3,·,0.5,20.3
O=C(NN=Cc1c[nH]c2ccccc12)c1ccccc1O,·,·,·,-10.1,·,·
COC(=O)[C@H](CC(C)C)N1Cc2cc(OC)cc(OC)c2-c2ccccc2S1(=O)=O,-3.4,36.6*,-3.8,-6.2,4.7,48.5*
C/C(C=NNC(=O)c1cc(-c2cccnc2)nc2c1c(C)nn2-c1ccccc1)=C\c1ccccc1,·,·,·,-143.4,·,·
Nc1nc(SCc2ccc(Cl)cc2Cl)nc2nc3c(cc12)CCCC3,-27.8,36.4*,19.8,-12.8,-3.4,15.7
Cn1c(O)c(C2=c3ccccc3=NC2=O)[nH]c1=S,1.1,2.5,30.2,·,-0.6,·
C/C(=N\Nc1nnc(-c2ccccc2)c(-c2ccccc2)n1)c1cccc([N+](=O)[O-])c1,-2.4,32.6*,1.3,·,-1.2,3.3
SMILES,SENP1 FRET inh,NadD inh,ATG4B inh,UCH37 inh,GRIN3A LBD mod,NadD inh conf
Cc1ccc(OCC(=O)Nc2nnc(S(=O)(=O)N3CCCCC3)s2)cc1,-22.4,49.2*,-9.4,2.7,-5.8,18.2
O=C1C2C(c3cccc(/C=C/c4ccccc4)c3)CC=CC2C(c2ccc3ccccc3c2)N1Cc1ccccc1 (configuration not stated),-1.3,31.8*,-12.8,-0.2,2.7,7.6
C=CCN1CCc2nc(N)sc2CC1,-18.0,30.3*,7.0,2.5,1.3,21.0
CC(C)n1c(-c2ccc(C(C)(C)C)cc2)n[nH]c1=S,-0.6,29.3*,4.0,3.2,0.4,11.8
O=C(NN=Cc1cn(-c2ccccc2)nc1-c1ccc(F)cc1)c1ccc2c(c1)OCO2,·,·,·,3.2,·,·
Cc1ccc2nc(NC(=O)C3CCN(S(=O)(=O)c4cc([N+](=O)[O-])ccc4Cl)CC3)sc2c1,1.3,30.9*,-2.0,3.9,4.9,-0.2
COc1cccc(C(=O)Nc2ccc(C(=O)c3ccccc3)cc2)c1,0.5,-5.0,2.6,0.9,-6.1,·
COc1ccccc1C(=O)Nc1ccc2c(c1)nc1n2CCN(C2CCCCC2)C1,-45.9,34.7*,9.0,-7.7,0.0,2.4
O=C1CC(=C2c3ccccc3-c3ccccc32)C(=O)N1CCN1CCN(c2cccc(Cl)c2)CC1,4.3,68.9*,-2.0,9.0,0.8,60.3*
O=C(O)c1cccc(NC(=S)NN=Cc2cccnc2)c1,·,·,·,3.7,·,·
O=C(CC1N=C2c3ccccc3N=C(SCc3ccc(Cl)cc3)N2C1=O)NCc1ccco1 (configuration not stated),-10.9,49.1*,-8.7,-19.7,-3.7,59.5*
CC1(C)CC(=O)C2=C(C1)c1c(ccc3ccccc13)NC2c1ccc(Br)o1 (configuration not stated),-9.2,37.2*,-8.0,-36.4,2.4,36.8
O=C(Nc1nc2ccc(F)cc2s1)C1CCN(S(=O)(=O)c2cc([N+](=O)[O-])ccc2Cl)CC1,-3.9,35.5*,11.3,3.2,7.6,12.5
COc1ccccc1C(=O)Nc1ccc(Oc2nnc(-c3ccc(C)cc3)c3ccccc23)cc1,2.3,52.2*,2.3,4.5,-1.7,16.9
O=C1S/C(=C/c2ccc(N3CCOCC3)o2)C(=O)N1Cc1ccc(F)cc1,-31.9,0.7,-2.5,6.6,-16.2,·
